From PMC5182512 (Phytochemistry, 2014)

Target: CrSMT (Chlamydomonas reinhardtii, UniProt A8IJ34)
Assay: [methyl-3H3]SAM radiometric assay, initial velocity, Lineweaver-Burk
Type: biochemical
Conditions: E. coli lysate; 100 μM SAM (saturating), phosphate buffer pH 7.5
Method in brief: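 Recombinant 384-aa CrSMT expressed in E. coli BL21(DE3), IPTG-induced (0.4 mM, 2 h, 30 °C), French-press lysate in 20 mM phosphate, 5% glycerol, pH 7.5. Lysate (1–2 mg total protein) incubated 45 min with sterol acceptor 5–150 μM plus [methyl-3H3]SAM (0.6 μCi). Methanolic KOH saponification, hexane extraction of non-saponifiable lipids. Sterol-free background 500–1000 dpm. Lineweaver–Burk analysis.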

Row | Km [µM] | Structure (SMILES)
1 | 24 | CC(C)=CCC[C@@H](C)[C@H]1CC[C@@]2(C)C3=C(CC[C@]12C)[C@@]1(C)CC[C@H](O)C(C)(C)[C@@H]1CC3 [compound 1, Lanosterol]
2 | 22 | CC(C)=CCC[C@@H](C)[C@H]1CC[C@H]2C3=C(CC[C@]12C)[C@@]1(C)CC[C@H](O)C[C@@H]1CC3 [compound 9, Zymosterol]
